HKDC1 inh – HKDC1 (human) hexokinase inhibition. inhibition, % at 20 µM. AID 493160. actives 0.16% (n = 340,000). recombinant HKDC1, G6PDH/diaphorase resazurin coupled fluorescence;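 active means inhibition above about 35% when tested at 20 µM, limit read from the data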
Target sequence (Q2TB90 whole entry, looked up): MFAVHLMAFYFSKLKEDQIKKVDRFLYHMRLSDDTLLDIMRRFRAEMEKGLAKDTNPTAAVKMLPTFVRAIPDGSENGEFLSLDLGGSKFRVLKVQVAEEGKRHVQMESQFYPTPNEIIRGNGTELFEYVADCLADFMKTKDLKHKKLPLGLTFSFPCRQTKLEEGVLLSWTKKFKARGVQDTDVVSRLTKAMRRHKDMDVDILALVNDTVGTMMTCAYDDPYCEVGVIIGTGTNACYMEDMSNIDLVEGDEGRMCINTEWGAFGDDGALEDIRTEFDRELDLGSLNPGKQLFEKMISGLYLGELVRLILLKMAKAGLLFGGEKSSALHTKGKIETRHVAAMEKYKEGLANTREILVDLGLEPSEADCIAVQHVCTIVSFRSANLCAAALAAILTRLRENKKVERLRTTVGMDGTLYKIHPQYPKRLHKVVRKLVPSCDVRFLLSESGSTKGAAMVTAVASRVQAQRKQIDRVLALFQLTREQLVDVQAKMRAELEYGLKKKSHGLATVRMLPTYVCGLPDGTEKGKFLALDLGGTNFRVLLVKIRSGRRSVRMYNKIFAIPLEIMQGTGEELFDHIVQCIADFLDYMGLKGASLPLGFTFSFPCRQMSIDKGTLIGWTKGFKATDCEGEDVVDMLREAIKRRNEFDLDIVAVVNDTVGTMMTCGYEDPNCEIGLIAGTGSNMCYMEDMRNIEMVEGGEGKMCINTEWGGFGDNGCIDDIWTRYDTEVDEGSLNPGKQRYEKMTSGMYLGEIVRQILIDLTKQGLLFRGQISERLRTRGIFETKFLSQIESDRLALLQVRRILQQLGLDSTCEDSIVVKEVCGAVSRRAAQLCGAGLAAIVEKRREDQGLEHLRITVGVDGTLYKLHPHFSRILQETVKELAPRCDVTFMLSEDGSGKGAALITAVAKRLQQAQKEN
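Assay system: recombinant HKDC1 hexokinase; detection: coupled resazurin fluorescence, excitation 525 nm, emission 613 nm; benchmarks: DMSO-plus-enzyme-mix negative control, buffer-substituted positive control; compound dosing: single 20 µM dose; schedule: 90 min at room temperature in dark; also added: glucose plus 1 mM ATP as hexokinase substrates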
PfG6PD inh – PfG6PD (Plasmodium falciparum) enzyme inhibition; AID 504690; PfGluPho enzyme, NADPH resazurin-diaphorase fluorescence; inhibition, % at 20 µM; actives 0.78% (n = 350,000);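 active means inhibition reaching at least a set limit at 20 µM in the primary screen, cut at about 59% in these data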
G6PDH CS – L. mesenteroides G6PDH inhibition counter-screen; Purified L. mesenteroides G6PDH, diaphorase/resazurin coupled fluorescence, 45 min; inhibition, % at 5 µM; actives 0.12% (n = 200,000); AID 1020; in the data active means inhibition above about 50%
TbHK1 inh – T. brucei hexokinase 1 inhibition. recombinant TbHK1, G6PDH-coupled NADH A340. inhibition, % at 10 µM. actives 0.11% (n = 220,000);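 active means inhibition of 50% or more in the single-dose primary screen; inactive means inhibition below 50%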
Diaph act CS – diaphorase activation or chemical reduction counter-screen; activation factor at 20 µM; actives 0.005% (n = 190,000); Diaphorase/resazurin coupled assay, resorufin fluorescence, 16 min; hits give high values; 1 = vehicle wells, 0 = NADH-free wells;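 active means diaphorase activity raised at least twofold by the compound at 20 µM; inactive means activation factor below 2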
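Assay system: bacterial diaphorase enzyme (C. kluyveri) / Input: enzyme 0.07 U/mL final / Medium: 50 mM HEPES pH 7.4 with 4.542 mM MgCl2, 0.005% Tween 20 / Doses: single compound dose of 20 µM, 1% DMSO final / Incubation: 16 min enzyme reaction, ambient temperature / Signal: fluorescence, excitation 544 nm and emission 590 nm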
Diaph inh CS – diaphorase inhibition or chemical oxidation counter-screen; diaphorase resazurin-to-resorufin fluorescence, NADH, 16 min; bacterial (C. kluyveri) enzyme, not human; inhibition, % at 20 µM; actives 0.69% (n = 190,000); AID 1217;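 active means primary screen inhibition at 20 µM above a set limit, cut at about 50% in these data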
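controls = No-NADH positive control and DMSO neutral control | system = Clostridium kluyveri diaphorase enzyme | timing = reaction incubation of 16 min at room temperature | signal = resorufin fluorescence 544/590 nm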
PfG6PD confirm – PfG6PD inhibition, single-dose confirmed | shares compounds with PfG6PD inh | recombinant PfGluPho, NADPH-diaphorase-resazurin fluorescence | inhibition, % at 20 µM | actives 34% (n = 2,400);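 active means inhibition of at least 50% at 20 µM in any single replicate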
Diaph ctr 10uM – diaphorase inhibition or oxidation at 10 uM NADPH; shares compounds with PfG6PD inh; diaphorase-coupled resazurin reduction, fluorescence, NADPH 10 uM; inhibition, % at 20 µM; AID 504862; actives 39% (n = 820);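 active means average inhibition reaching 50% or more with the compound at 20 µM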;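 further: resorufin red fluorescence formed as diaphorase reduces resazurin using NADPH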
Diaph ctr 30uM – diaphorase inhibition or oxidation at 30 uM NADPH | shares compounds with PfG6PD inh | Diaphorase/resazurin coupled assay, resorufin fluorescence | inhibition, % at 20 µM | actives 29% (n = 820);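 active means inhibition averaging 50% or more, tested at 20 µM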
A number is an active result; - = inactive; . = no result given. Only some compounds are listed: those with a hit (about 1.3% of all), similar ones and a draw of the others.

SMILES | HKDC1 inh | PfG6PD inh | G6PDH CS | TbHK1 inh | Diaph act CS | Diaph inh CS | PfG6PD confirm | others
O=C1C(c2cc(=O)c3ccccc3[nH]2)=C(O)c2ccccc21 | - | 82.9 | - | - | - | - | 65.2 | Diaph ctr 10uM=50.5;Diaph ctr 30uM=-
CCCN(CC(=O)Nc1ccccc1C)C(=O)c1cc2ccccc2oc1=O | . | - | . | . | . | . | .
COc1cc(OC)c(C2CC(=O)N3CN(c4ccc(C)cc4)CSC3=C2C#N)cc1OC (stereo not given) | - | 89 | - | - | - | - | -
COC(=O)CCC(=O)OC1(C)C(=O)C=C2C=C(C3CC3)N(CCCOC(C)C)C=C2C1=O (stereo not given) | - | 68.2 | . | - | . | . | -
Cc1ccc(NC(=O)c2cnccn2)c(C)c1 | - | - | . | . | . | . | .
NNC(=O)c1ccc(OCC2CC(c3ccc(Cl)cc3)=NO2)cc1 (stereo not given) | - | - | . | - | . | . | .
C=CC(=O)Nc1cccc(Oc2ccnc(Nc3ccc(N4CCN(C)CC4)cc3)n2)c1 | - | - | . | . | . | . | .
O=C(COc1cccc(Cl)c1)N/N=C\c1cc2ccccc2nc1Cl | - | - | - | - | - | - | .
CC(Nc1ccc(N2CCOCC2)cc1)C(=O)N1c2ccccc2CC1C (stereo not given) | - | 69 | . | - | . | . | -
O=C(CCCSCCCC(=O)NN=Cc1ccccc1)NN=Cc1ccccc1 | - | 59.1 | . | . | . | . | -
Cc1nn(-c2ccccn2)c2c1C(=O)C(Br)CC2 (stereo not given) | - | 90 | - | - | - | 82 | -
Cc1cccc(NC2=C(NC(=O)c3ccccc3)C(=O)c3ccccc3C2=O)c1 | - | 83.5 | - | - | - | - | 68.6 | Diaph ctr 10uM=-;Diaph ctr 30uM=-
Cc1ccc(N2CSC3=C(C#N)C(c4cccs4)CC(=O)N3C2)cc1 (stereo not given) | - | 70 | - | - | - | - | -
Cc1cc(C)c2c(n1)sc1c(N3CCN(C)CC3)ncnc12 | - | - | . | - | . | . | .
CC(=O)OCCN(C)c1cc(SC(C)C)c2nonc2c1[N+](=O)[O-] | - | - | - | - | - | - | .
Cc1ccc2cccc(S(=O)(=O)N3CCCc4ccccc43)c2n1 | - | 66.9 | - | - | - | - | -
c1cncc(-c2nc3cc4ccccc4cc3[nH]2)c1 | - | 62 | - | - | - | - | -
Cc1ccc(C(=O)N2CCCC(N3CCN(c4cccc(C(F)(F)F)c4)CC3)C2)s1 (stereo not given) | - | - | . | . | . | . | .
Cc1ccccc1N/C(SCc1cccc(Br)c1)=C(/C#N)C(N)=O | - | 97 | - | - | - | - | 67 | Diaph ctr 10uM=61;Diaph ctr 30uM=-
CC(=O)NCCC(=O)N(C)CC1CCN(CCc2cccc(C(F)(F)F)c2)CC1 | - | - | . | . | . | . | .
Cc1nonc1C(=O)N/N=C/c1ccncc1 | - | - | - | - | - | - | .
Cc1nc(-c2ccc(NC(=O)C(C)(C)C)cc2)c(-c2ccccc2)o1 | - | - | . | . | . | . | .
CC(=O)c1c(C(C)=O)c(C)n(-c2cccc([N+](=O)[O-])c2)c1C | - | - | - | - | - | - | .
CC(C)(C)NC(=O)C(c1ccccn1)N(C(=O)c1csnn1)C1CCCC1 (stereo not given) | - | - | . | - | . | . | .
O=C(CCCSc1ccc(Cl)cc1)Nc1cc(S(=O)(=O)N2CCOCC2)ccc1O | - | 74 | . | . | . | . | -
SMILES | HKDC1 inh | PfG6PD inh | G6PDH CS | TbHK1 inh | Diaph act CS | Diaph inh CS | PfG6PD confirm | others
COc1ccc(NC(=O)CS(=O)(=O)c2cn(CC(=O)N(C(C)C)C(C)C)c3ccccc23)c(OC)c1 | - | - | . | . | . | . | .
CCOc1ccccc1N1CSC2=C(C#N)C(c3c(OC)ccc4ccccc34)CC(=O)N2C1 (stereo not given) | - | 74 | - | - | - | 67 | -
Cc1cc(C(=O)COC(=O)c2ccccc2O)c(C)n1CC1CCCO1 (stereo not given) | - | - | . | . | . | . | .
Nc1cc2nc3ccccc3oc-2cc1=O | - | 73.7 | . | - | . | . | -
COc1ccc(-c2nnn(CC(=O)NCCc3ccc(OC)c(OC)c3)n2)cc1 | - | - | - | - | - | - | .
COc1ccc(CCn2c(NN)nc3c2c(=O)[nH]c(=O)n3C)cc1 | - | 103 | . | - | . | . | 88 | Diaph ctr 10uM=-;Diaph ctr 30uM=-
CN(CCO)c1cc(Sc2nc3ccccc3s2)c2nonc2c1[N+](=O)[O-] | - | 88 | - | - | - | - | 70 | Diaph ctr 10uM=-;Diaph ctr 30uM=-
CCOC(=O)C1CCN(c2cc3c(cc2NC(=O)c2ccc(OC)c(OC)c2)n(C)c(=O)n3C)CC1 | - | - | . | . | . | . | .
Cc1nc(NCc2ccco2)c(C#N)c2c1COC(C)(C)C2 | - | - | - | - | - | - | .
COc1ccc(N2CSC3=C(C#N)C(c4ccc(OC)c(OC)c4)CC(=O)N3C2)c(OC)c1 (stereo not given) | - | 80 | - | - | - | 58 | 65 | Diaph ctr 10uM=-;Diaph ctr 30uM=-
Cc1[nH]c2ccccc2c1CC#N | - | - | . | - | . | . | .
COc1ccc(CCn2c(NN=C(C)C)nc3c2c(=O)[nH]c(=O)n3C)cc1 | - | 118 | . | - | . | . | 51 | Diaph ctr 10uM=-;Diaph ctr 30uM=-
c1ccc(-c2nc3cc4ccccc4cc3[nH]2)nc1 | - | 89 | - | - | - | - | -
COC1=CC(=O)C=C(OC)C1(O)CC(C)=O | - | 68.5 | . | . | . | . | 53.9 | Diaph ctr 10uM=-;Diaph ctr 30uM=-
CCOC(=O)c1ccc(N2CSC3=C(C#N)C(c4cccs4)CC(=O)N3C2)cc1 (stereo not given) | - | - | - | - | - | - | .
O=[N+]([O-])c1cc(S(=O)(=O)NCCN2CCOCC2)ccc1Sc1nnnn1-c1ccccc1 | - | - | - | - | - | - | .
COC(=O)CCC(=O)OC1(C)C(=O)C=C2C=C(C3CC3)N(CCc3c[nH]c4ccccc34)C=C2C1=O (stereo not given) | - | 64.9 | . | - | . | . | -
COc1ccc(CCC(C)NCC(C)c2ccccc2)cc1 (stereo not given) | - | - | . | . | . | . | .
Fc1ccc(F)c(C2=NNC(=Nc3ccccc3F)SC2)c1 | - | - | - | - | - | - | .
CCc1ccc(N2C(=O)Cc3c2nc(N)c(C#N)c3N)cc1 | - | - | - | - | - | - | .
